Activity calls are given as the source filed them. The calls are words filed in the database; no cut-off is given here.
How the values were obtained:
Cryptococcus neoformans = experiment: Antimicrobial activity against Cryptococcus neoformans ATCC 66031 assessed as inhibition of microbial growth by microbroth dilution assay; assay type: functional
In short: (§1)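 Antifungal broth microdilution test against the yeast strain (C. albicans ATCC 10231 or C. neoformans ATCC 66031). Amphotericin B at 2 μg/mL served as the control antifungal. MIC values were taken from the broth panel.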

Candida albicans = experiment: Antimicrobial activity against Candida albicans ATCC 10231 assessed as inhibition of microbial growth by microbroth dilution assay; assay type: functional; in short: as §1
Plasmodium falciparum = experiment: Antiplasmodial activity against Plasmodium falciparum NF54 assessed as inhibition of microbial growth at 10 ug/ml by [3H]hypoxanthine incorporation assay; assay type: functional, organism-based
In short: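 In vitro screen against the drug-sensitive P. falciparum NF54 strain using a modified [3H]hypoxanthine incorporation assay. Chloroquine and artesunate were run as positive controls.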

Staphylococcus aureus = experiment: Antimicrobial activity against methicillin-resistant Staphylococcus aureus ATCC 43300 assessed as inhibition of microbial growth by microbroth dilution assay; assay type: functional
In short: (§2)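 Broth microdilution susceptibility test; the read-out is MIC. The reference antibiotic was tetracycline at 10 μg/mL for MRSA ATCC 43300 and penicillin G at 10 μg/mL for E. faecalis ATCC 51299.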

Enterococcus faecalis = experiment: Antimicrobial activity against vancomycin-resistant Enterococcus faecalis ATCC 51299 assessed as inhibition of microbial growth by microbroth dilution assay; assay type: functional; in short: as §2
Bacillus subtilis = experiment: Antimicrobial activity against Bacillus subtilis ATCC 6633 assessed as inhibition of microbial growth by microbroth dilution assay; assay type: functional
In short: (§3)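 Broth microdilution susceptibility test against the listed ATCC bacterial strain. Tetracycline at 10 μg/mL served as the positive-control antibiotic. Growth inhibition was read in broth, with MIC values reported.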

Escherichia coli = experiment: Antimicrobial activity against Escherichia coli ATCC 25922 assessed as inhibition of microbial growth by microbroth dilution assay; assay type: functional; in short: as §3
Acinetobacter baumannii = experiment: Antimicrobial activity against Acinetobacter baumannii ATCC 19606 assessed as inhibition of microbial growth by microbroth dilution assay; assay type: functional; in short: as §3
Pseudomonas aeruginosa = experiment: Antimicrobial activity against Pseudomonas aeruginosa ATCC 27853 assessed as inhibition of microbial growth by microbroth dilution assay; assay type: functional
In short: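 Broth microdilution susceptibility test against P. aeruginosa ATCC 27853. Tetracycline at 50 μg/mL served as the positive-control antibiotic. Growth inhibition was read in broth, with MIC values reported.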

Klebsiella pneumoniae = experiment: Antimicrobial activity against Klebsiella pneumoniae ATCC 13883 assessed as inhibition of microbial growth by microbroth dilution assay; assay type: functional; in short: as §3

C[C@@H]1[C@H](O)[C@@H](C)/C=C/C=C/C=C/C=C/C=C/C=C/C=C/[C@H](O[C@@H]2O[C@H](C)[C@@H](O)[C@H](N)[C@@H]2O)C[C@@H]2O[C@](O)(C[C@@H](O)C[C@@H](O)[C@H](O)CC[C@@H](O)C[C@@H](O)CC(=O)O[C@H]1C)C[C@H](O)[C@H]2C(=O)O [AMPHOTERICIN B]
MIC (Cryptococcus neoformans): 0.2 µg/mL
MIC (Candida albicans): 0.2 µg/mL

CCCCCCC[C@@H]1Cc2c(C)c(O)cc(O)c2C(=O)O1
MIC (Cryptococcus neoformans): 40 µg/mL
MIC (Candida albicans): > 100 µg/mL
growth inhibition (GI) (Plasmodium falciparum): inactive

CCCCCCC[C@@H]1Cc2c(C)c(O)cc(O)c2CO1
MIC (Cryptococcus neoformans): > 100 µg/mL
MIC (Candida albicans): > 100 µg/mL
MIC (Staphylococcus aureus): > 100 µg/mL
MIC (Enterococcus faecalis): > 100 µg/mL
MIC (Bacillus subtilis): > 100 µg/mL
MIC (Escherichia coli): > 100 µg/mL
MIC (Acinetobacter baumannii): > 100 µg/mL
MIC (Pseudomonas aeruginosa): > 100 µg/mL
MIC (Klebsiella pneumoniae): > 100 µg/mL

CC(=O)CCCCC[C@@H]1Cc2c(C)c(O)cc(O)c2C(=O)O1
MIC (Cryptococcus neoformans): > 100 µg/mL
MIC (Candida albicans): > 100 µg/mL
growth inhibition (GI) (Plasmodium falciparum): inactive
MIC (Staphylococcus aureus): > 100 µg/mL
MIC (Enterococcus faecalis): > 100 µg/mL
MIC (Bacillus subtilis): > 100 µg/mL
MIC (Escherichia coli): > 100 µg/mL
MIC (Acinetobacter baumannii): > 100 µg/mL
MIC (Pseudomonas aeruginosa): > 100 µg/mL
MIC (Klebsiella pneumoniae): > 100 µg/mL

Cc1c(O)cc(O)c2c1C[C@@H](CCCCCC(C)O)OC2=O (some centres not stated)
MIC (Cryptococcus neoformans): > 100 µg/mL
MIC (Candida albicans): > 100 µg/mL
MIC (Staphylococcus aureus): > 100 µg/mL
MIC (Enterococcus faecalis): > 100 µg/mL
MIC (Bacillus subtilis): > 100 µg/mL
MIC (Escherichia coli): > 100 µg/mL
MIC (Acinetobacter baumannii): > 100 µg/mL
MIC (Pseudomonas aeruginosa): > 100 µg/mL
MIC (Klebsiella pneumoniae): > 100 µg/mL

Cc1c(O)cc(O)c2c1C[C@@H](CCCCCCC(=O)O)OC2=O
MIC (Cryptococcus neoformans): > 100 µg/mL
MIC (Candida albicans): > 100 µg/mL
MIC (Staphylococcus aureus): > 100 µg/mL
MIC (Enterococcus faecalis): > 100 µg/mL
MIC (Bacillus subtilis): > 100 µg/mL
MIC (Escherichia coli): > 100 µg/mL
MIC (Acinetobacter baumannii): > 100 µg/mL
MIC (Pseudomonas aeruginosa): > 100 µg/mL
MIC (Klebsiella pneumoniae): > 100 µg/mL

O=C1CC[C@H](O)c2cccc(O)c21
MIC (Cryptococcus neoformans): 30 µg/mL
MIC (Candida albicans): 40 µg/mL
growth inhibition (GI) (Staphylococcus aureus): inactive
growth inhibition (GI) (Enterococcus faecalis): inactive
growth inhibition (GI) (Bacillus subtilis): inactive
growth inhibition (GI) (Escherichia coli): inactive
growth inhibition (GI) (Acinetobacter baumannii): inactive
growth inhibition (GI) (Pseudomonas aeruginosa): inactive
growth inhibition (GI) (Klebsiella pneumoniae): inactive

O=C(O)CCCCCC[C@@H]1Cc2cc(O)cc(O)c2C(=O)O1
MIC (Cryptococcus neoformans): > 100 µg/mL
MIC (Candida albicans): > 100 µg/mL
MIC (Staphylococcus aureus): > 100 µg/mL
MIC (Enterococcus faecalis): > 100 µg/mL
MIC (Bacillus subtilis): > 100 µg/mL
MIC (Escherichia coli): > 100 µg/mL
MIC (Acinetobacter baumannii): > 100 µg/mL
MIC (Pseudomonas aeruginosa): > 100 µg/mL
MIC (Klebsiella pneumoniae): > 100 µg/mL

CCCCCCC[C@@H]1Cc2c(C)c(O)c(C(=O)O)c(O)c2CO1
MIC (Cryptococcus neoformans): 35 µg/mL
MIC (Candida albicans): > 100 µg/mL
growth inhibition (GI) (Plasmodium falciparum): inactive

Cc1c(O)cc(O)c2c1C[C@@H](CCCCCCCO)OC2=O
MIC (Cryptococcus neoformans): > 100 µg/mL
MIC (Candida albicans): > 100 µg/mL
MIC (Staphylococcus aureus): > 100 µg/mL
MIC (Enterococcus faecalis): > 100 µg/mL
MIC (Bacillus subtilis): > 100 µg/mL
MIC (Escherichia coli): > 100 µg/mL
MIC (Acinetobacter baumannii): > 100 µg/mL
MIC (Pseudomonas aeruginosa): > 100 µg/mL
MIC (Klebsiella pneumoniae): > 100 µg/mL
